Measured values from PubChem BioAssay AID373 (The Scripps Research Institute Molecular Screening Center, 2006).
The campaign covered roughly 60,000 compounds. About 60 (0.1%) were called active.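 How the source made its calls: active means activation above the screen-wide mean plus 3 SD (cut at about 4.5% in these data, passing the limit was not always enough); inactive means the rest, inconclusive results apart.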 The list comes from a sample in which actives are over-represented; it also holds similar structures and randomly drawn compounds.

Target: Sphingosine 1-phosphate receptor 3 (Homo sapiens) (UniProt Q99500)
Test: activators of S1P3 receptor signaling – cell-based, primary and confirmation, NFAT-BLA reporter, primary screen (AID 373)
Conditions: S1P3 NFAT-BLA reporter cells, agonism, FRET ratio, at 4.5 µM, stronger effect = higher value, relative to 1 µM S1P, basal subtracted
Outline: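 Assay system: stable CHO line with human S1P3, Gα16, NFAT-BLA reporter; Detection: FRET β-lactamase substrate fluorescence, excitation 405 nm, 460/535 nm emission ratio, background-subtracted; Read-out: percent activation versus median 1 µM S1P response, basal-subtracted, per plate; Incubation: cells plated overnight, compound 4 h 37 °C, substrate 2 h RT.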

Sequence of Sphingosine 1-phosphate receptor 3 (Homo sapiens) (Q99500 whole entry, looked up): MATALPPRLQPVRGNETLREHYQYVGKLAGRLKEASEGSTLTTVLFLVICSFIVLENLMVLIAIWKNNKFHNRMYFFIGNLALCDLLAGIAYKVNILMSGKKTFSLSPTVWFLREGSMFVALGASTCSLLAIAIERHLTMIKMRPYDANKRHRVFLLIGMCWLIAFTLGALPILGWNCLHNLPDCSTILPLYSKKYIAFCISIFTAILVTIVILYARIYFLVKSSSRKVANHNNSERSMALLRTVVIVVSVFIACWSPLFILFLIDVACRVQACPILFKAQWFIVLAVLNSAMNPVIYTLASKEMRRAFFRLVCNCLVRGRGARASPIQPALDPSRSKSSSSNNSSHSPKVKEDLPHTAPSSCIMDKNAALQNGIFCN

activation, inactive:
CC(C)c1ccc(NC(=O)NC2CCCCC2)cc1 0%
Cc1ccc2nc(NC(=O)C3CCN(S(=O)(=O)c4ccc5c(c4)oc(=O)n5C)CC3)sc2c1 -0.9%
O=C(O)CCCC(=O)Nc1ccccc1-n1ccnc1 -0.2%
CCCOc1cccc(C(=O)Nc2nnn(CCC)n2)c1 0%
COc1ccc(-c2noc(COc3ccc(Cl)c(C)c3)n2)cc1 -0.7%
Cc1cc(C)nc(N(C#N)CC(=O)Nc2ccccc2)n1 -0.7%
Cc1nn(-c2cc(Cl)ccc2N)c(=O)c2ccccc12 -1.6%
CCOCC(=O)NCc1ccc2c(c1)cc(C)n2C -0.3%
CN(CC(=O)NC1CCCCC1)S(=O)(=O)c1cccc2cccnc12 -1.1%
COc1ccc(S(=O)(=O)N2CCC(C(=O)N3CCOCC3)CC2)cc1OC -0.8%
Cc1ccn2cc(C(=O)NC3CCN(Cc4ccccc4)CC3)nc2c1 -0.2%
CC(=O)N1CCN(C(=O)Nc2cccc(C(F)(F)F)c2)CC1 -0.4%
O=C(Nc1nccs1)C1CCCN1S(=O)(=O)c1cccc2cccnc12 (configuration not stated) -0.3%
Cc1cccc2c1N(CC(=O)OC(C)C)C(=O)C2=O -0.6%
COc1ccccc1Nc1ncnc2c1oc1ccccc12 -1%
Cc1cnc(NC(=O)CSc2nnc(-c3ccc(Cl)cc3Cl)n2N)s1 -0.7%
CC12CN3CC(C)(CN(C1)C3c1ccc(Cl)cc1Cl)C2=O (configuration not stated) -0.5%
CC(=O)Nc1ccc(NS(=O)(=O)c2cc(C)sc2C)cc1 -0.3%
Cc1ccc(S(=O)(=O)N2CCC(N3CCCCCC3)CC2)cc1 -2.7%
CC1COC2C(O1)N(S(C)(=O)=O)CCN2S(C)(=O)=O (configuration not stated) -1.9%
CCOc1ccc(C2C(C(=O)O)c3ccccc3C(=O)N2CCN2CCOCC2)cc1 (configuration not stated) -0.7%
CC(C)N(C(=O)Cn1c(SCC(=O)N2CCN(c3ccccc3)CC2)nc2ccccc21)C(C)C 0.4%
CCn1c(SCC(=O)Nc2cccc(F)c2)nnc1-c1cc2cc(Br)ccc2o1 0.7%
CC1CCN(C(=O)CSc2ccc3nnc(-c4cccc(F)c4)n3n2)CC1 -0.5%
CCOc1ccc(OCC)c(NC(=O)C(NS(=O)(=O)c2ccc3c(c2)oc(=O)n3C)C(C)C)c1 (configuration not stated) 0.3%
CC1CCN(Cc2nc3c(c(=O)n(C)c(=O)n3C)n2CCc2ccccc2)CC1 -0.7%
CCc1c(C)c2c(C)[nH]nc2oc1=O 0.6%
CCCCC(=O)N(c1ccc(OC)cc1)C1C=CS(=O)(=O)C1 (configuration not stated) -0.5%
COc1ccc(-c2nc(CS(=O)CC(=O)NCc3cccnc3)c(C)o2)cc1OC (configuration not stated) -0.9%
CCn1c(SCC(=O)NCc2ccco2)nnc1-c1ccc(N)cc1 1.1%
CCN(CC)S(=O)(=O)c1ccc2nc(COC(=O)c3n[nH]c4ccccc34)[nH]c2c1 0%
C[N+](C)(C)CCOP(=O)([O-])OC[C@H](O)CO -3.9%
c1ccc(Nc2n[nH]nc2-c2ccccc2)cc1 -1.7%
O=C(c1ccc(-n2cnnn2)cc1)N1CCN(C(c2ccccc2)c2ccccc2)CC1 0.7%
O=C(NCc1cn2ccsc2n1)Nc1cccc(Cl)c1 1.1%
Cc1cccc(CSc2nnc(Cn3c(=O)sc4ccccc43)n2C)c1 -0.9%
Cc1cc(C)cc(N(CC(=O)NCC2CCCO2)S(=O)(=O)c2c(C)noc2C)c1 (configuration not stated) -0.2%
CCOC(=O)c1ccc(-c2ccc(C(=O)Nc3cccnc3)o2)cc1 0.3%
Cc1ccc(-c2noc(CCC(=O)Nc3ccccc3N3CCN(C)CC3)n2)cc1 0.8%
CCN(CC)CCCN1C(=O)C(=O)/C(=C(/O)c2c(C)nc3ccccn23)C1c1ccc(C)o1 (configuration not stated) 0.3%
CNC(=O)Nc1cc(C(C)(C)C)no1 -0.1%
COc1ccc(CCn2c(-c3ccco3)nc3nc4ccccc4nc32)cc1OC -1.1%
Cc1ccc(-c2c3c(=O)n(C)c(=O)n(C)c3cn2-c2ccccc2O)cc1 0.1%
COc1cccc(-n2c(Cc3cc(=O)[nH]c(=O)[nH]3)nnc2SCC(=O)Nc2ccccc2)c1 0.3%
Cc1cccc(NC(=O)COc2ccc(Br)cc2C)n1 -1%
Cc1cc(/C=N/n2cnnc2)c(C)n1-c1ccc2ncccc2c1 0.1%
CCOCCCNC(=O)Cc1cc(=O)[nH]c(=O)[nH]1 0.5%
O=S(=O)(Nc1ccccc1N1CCOCC1)c1ccc(Cl)s1 0.7%
O=c1cc(Cn2nnc(-c3ccc(Cl)cc3)n2)nc2sccn12 -0.5%
O=C(CSc1nnc(-c2ccco2)n1-c1ccccc1)NCCc1ccccc1 0%
COc1ccc(C(=O)c2oc3ccc(Br)cc3c2NC(C)=O)cc1 -0.9%
Cc1cc(C)c(NC(=O)CS(=O)CC(=O)Nc2cccnc2)c(C)c1 (configuration not stated) 0.3%
COc1ccc(-n2nnc3c(=O)n(CC(=O)N4CCC(Cc5ccccc5)CC4)cnc32)cc1 -0.4%
Cc1ccc(C(=O)N(CN2CCCC2=O)c2ccc(F)cc2)cc1 -1.3%
CC1CC(C)CN(CC(=O)Nc2ccc(S(N)(=O)=O)cc2)C1 (configuration not stated) -0.9%
CN(C)c1nc2n(c(=O)n1)CCO2 0.6%
c1ccc2c(c1)OCC(c1nn3cnnc3s1)O2 (configuration not stated) -0.3%
Cc1ccc(C(c2sc3nc(C)nn3c2O)N2CCN(c3ccc(F)cc3)CC2)cc1 (configuration not stated) 0.6%
CC(C)(C)Oc1ncc(Br)c(OC(C)(C)C)n1 -0.4%
N#Cc1c(N)n(CCOC(=O)c2ccc(Cl)cc2)c2nc3ccccc3nc12 2.5%
COc1ccc(C(C)=O)cc1COC(=O)Cn1cnc2ccccc2c1=O 0.7%
Cc1cc(C(F)(F)F)nn1CC(=O)N1CCCC1 -0.4%
